OX1R antag-1 – OX1R (human) antagonism | hit rate 1.8% among 330,000 | inhibition, % at 6.6 µM | AID 485270 | O43613 | OX1R-expressing cells, FRET antagonist read-out; in the data active means inhibition mostly above about 38%, no sharp cut-off; inactive means mostly below about 40%
Target sequence (O43613 whole entry, looked up): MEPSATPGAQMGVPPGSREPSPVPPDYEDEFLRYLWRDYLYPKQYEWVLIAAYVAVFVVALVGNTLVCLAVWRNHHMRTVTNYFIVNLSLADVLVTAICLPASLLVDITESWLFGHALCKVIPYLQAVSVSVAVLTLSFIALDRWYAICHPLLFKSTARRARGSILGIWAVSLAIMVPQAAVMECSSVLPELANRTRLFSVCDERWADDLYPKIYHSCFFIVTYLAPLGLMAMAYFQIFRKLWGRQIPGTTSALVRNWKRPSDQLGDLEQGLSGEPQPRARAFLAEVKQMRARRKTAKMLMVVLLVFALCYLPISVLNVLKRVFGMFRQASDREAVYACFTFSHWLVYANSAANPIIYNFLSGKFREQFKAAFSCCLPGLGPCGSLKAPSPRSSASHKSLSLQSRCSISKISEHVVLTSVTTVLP
GPR7 antag – antagonists of human GPR7 (neuropeptides B/W receptor 1). P48145. GPR7-expressing cells, fluorescence antagonist assay. inhibition, % at 4.4 µM. hit rate 1.1% among 290,000. AID 1861; in the data active means inhibition above about 16%, passing the limit was not always enough;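 further: cells stimulated with the agonist NPW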
CHO parental Ca – signal in parental CHO cells, OX1R antagonist counter-screen; parental CHO-K1, ATP-induced calcium, Fluo-8 fluorescence; hit rate 0.63% among 330,000; inhibition, % at 5.6 µM; AID 463079;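 active means inhibition above that plate's mean sample inhibition plus 3 SD, cut at about 26% in these data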
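Material – parental CHO cells · Reagent – ATP stimulus · Compound – single nominal dose of 5.6 µM per compound · Detection – Fluo-8 fluorescence · Read-out basis – percent inhibition of calcium signal · Controls – ATP-challenged DMSO wells low, unchallenged DMSO wells high · Repeats – no replicates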
OX1R antag-2 – blocks the human orexin 1 receptor; O43613; CHO/OX1R cells, Fluo-8 calcium fluorescence, orexin A; inhibition, % at 5 µM; hit rate 0.43% among 330,000;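 active means inhibition above its plate's threshold, mean inhibition of all tested compounds on the plate plus 3 SD, cut at about 37% in these data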
MPTP block – permeability transition pore inhibition. isolated mouse mitochondria, Ca2+ swelling absorbance, 30 min. hit rate 1.4% among 360,000. AID 602449. inhibition, % at 10 µM;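 active means inhibition of 50% or more, scaled per plate between neutral and stimulator controls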
A number is an active result; – = inactive; · = no result shown. Only some compounds are listed: those with a hit (about 3.8% of all), similar ones and a draw of the others.

SMILES | OX1R antag-1 | GPR7 antag | CHO parental Ca | OX1R antag-2 | MPTP block
CCOC(=O)N1CCN(C(=O)C2CCN(C(=O)c3ccc([N+](=O)[O-])cc3)CC2)CC1 | 55 | – | – | – | –
CCOc1cc2c(cc1O)C(=NO)CC1C2CCC2(C)C(O)CCC12 (stereo not given) | · | · | · | · | –
COc1cc(/C=C2\SC(=S)N(Nc3ncc(C(F)(F)F)cc3Cl)C2=O)ccc1O | – | – | 40 | 49 | –
Cn1c(N/N=C/c2cccs2)cc(=O)n(C)c1=O | – | – | – | – | –
COc1ccc(N=C2SC(CC(=O)Nc3ccccc3)C(=O)N2CCc2ccccn2)cc1 (stereo not given) | 69.2 | – | – | – | –
C/C(=N\Nc1ncnc2sc(C)c(C)c12)c1ccccn1 | – | – | 79 | 90 | –
COCCN(C(=O)c1snc(C(N)=O)c1N)C(C(=O)NC1CCCCC1)c1ccc(OC)c(OC)c1 (stereo not given) | – | – | – | – | –
CC(Sc1ccccc1)C(=O)N1CCN(S(=O)(=O)c2cccc(Br)c2)CC1 (stereo not given) | – | – | – | – | –
COc1ccc(-c2noc(COc3ccccc3OC)n2)cc1OC | 47 | – | – | – | –
Cc1nnc(N2C(=O)c3cccc4cccc(c34)C2=O)s1 | 59 | – | – | – | –
Cc1cccc(C(=O)Nc2scc(-c3ccc(Br)cc3)c2C(=O)O)c1 | – | · | – | – | –
Cc1ccccc1OCC(=O)N(Cc1nnc(-c2ccc(Cl)cc2)o1)C(C)C | 39 | · | – | – | –
COc1ccc(NC(=O)Cn2nnc(C(=O)NCc3ccccc3)c2N)c(OC)c1 | – | – | – | – | –
Cc1cccc(C2c3[nH]c4ccccc4c3CCN2Cc2cccn2-c2ncccn2)c1 (stereo not given) | – | – | – | – | –
CCc1ccc(NC(=O)CN(C)S(=O)(=O)c2ccc3[nH]c(=O)oc3c2)cc1 | – | – | – | – | –
O=C(COc1cc2oc(=O)cc(-c3ccccc3)c2cc1Cl)NCCN1CCOCC1 | 49.0 | – | – | – | –
Cc1cc(Cl)ccc1C(O)c1ncc(-c2ccc(Cl)cc2)[nH]1 (stereo not given) | · | · | · | · | –
COc1cc(/C=C2\SC(=S)N(Nc3ccccc3)C2=O)ccc1O | – | – | 42 | – | –
COc1ccc2c(Cl)c(C(=O)N/N=C/c3ccc4c(c3)OCO4)sc2c1 | – | – | – | – | –
Cc1ccccc1-c1nc(CN2CCC(C(=O)NC3CCCCC3)CC2)c(C)o1 | – | – | – | – | –
CCOc1ccccc1N1CCN(C(=O)c2cn(CC3CCCCC3)nn2)CC1 | · | – | · | · | –
Cc1ccc2nc3ccc(N4CCCC4)nn3c(=O)c2c1 | 78 | – | – | – | –
CC(C)N(Cc1nc(-c2ccccc2)no1)C(=O)c1ccc(Cl)cc1 | – | – | – | – | –
Cc1ccc(CN2CCSc3ccc(C(=O)N4CCOCC4)cc32)cc1 | – | – | – | – | –
O=C(Nc1ccc(Cl)c(Cl)c1)N1CCOCC1 | · | – | · | · | –
SMILES | OX1R antag-1 | GPR7 antag | CHO parental Ca | OX1R antag-2 | MPTP block
O=C(NCCN1CCNC1=O)C1CCC(=O)N(Cc2cccc(C(F)(F)F)c2)C1 (stereo not given) | – | – | – | – | –
Cc1ccc(SCCNC(=O)c2ccc(C)c(S(=O)(=O)Nc3cccc(C)c3)c2)cc1 | 38 | – | – | – | –
COc1cc(C=O)ccc1OC(=O)c1cccnc1 | – | – | – | – | –
COc1ccccc1CCNC(=O)C(=O)NCC1OCCCN1S(=O)(=O)c1cc(C)ccc1C (stereo not given) | 66 | – | – | – | –
COc1cccc(C(=O)NNC2OC(CO)C(O)C2O)c1 (stereo not given) | – | – | – | – | –
Cc1ccc(S(=O)(=O)/N=C2/C=C(Sc3ncn[nH]3)C(=O)c3ccccc32)cc1 | 59 | – | – | – | –
Cc1nnc(N/N=C\c2ccc(-c3ccccc3[N+](=O)[O-])o2)n1N | 56 | – | – | – | –
COC(=O)Cc1c(C)c2ccc(OCC(=O)NC3CCS(=O)(=O)C3)cc2oc1=O (stereo not given) | – | – | – | – | –
CN(C)CCCN(C(=O)c1ccc([N+](=O)[O-])s1)c1nc2cc3c(cc2s1)OCCO3 | 78 | – | – | – | –
CCC(=O)N1CCC(C)(C(=O)Nc2ccc3c(c2)OCCO3)C1 (stereo not given) | · | · | · | · | –
C[C@@H](CN=[N+]=[N-])CN1CC[C@H](C(C)(C)C)CCC1=O | – | – | – | – | –
CCCCNC(=S)N1CCN(c2ccc(C(C)=O)cc2)CC1 | – | 19 | – | – | –
